From PMC5715471 (ACS chemical neuroscience, 2017)

Key:
[1] = system: mouse spared nerve injury (SNI) model; experiment: Mechanical sensitivity; assay type: in vivo
Procedure, shortened: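 Male C57Bl6/J mice with SNI (peroneal and tibial sciatic branches cut, sural spared), confirmed hypersensitive 2 weeks post-surgery and screened 21–60 days after SNI. Single intrathecal 10 μg in 5 μL saline (DMSO <5%, vehicle DMSO-matched). Blinded hindpaw von Frey, modified up–down, at set times. n = 4–11. Mean ± SEM; two-way ANOVA with Bonferroni. Repeat injections ≥14 days apart.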

[2] = target: 5HT1A (Homo sapiens, UniProt P08908); experiment: PDSP radioligand binding, 5HT1A; details: 10 μM
[3] = target: 5HT1B (Homo sapiens, UniProt P28222); experiment: PDSP radioligand binding, 5HT1B; details: 10 μM
[4] = target: 5HT2B (Homo sapiens, UniProt P41595); experiment: PDSP radioligand binding, 5HT2B; details: 10 μM
[5] = target: 5HT3 (Homo sapiens, UniProt P46098); experiment: PDSP radioligand binding, 5HT3; details: 10 μM
[6] = target: A2B4 (Rattus norvegicus, UniProt P12389+P12392); experiment: PDSP radioligand binding, A2B4; details: 10 μM
[7] = target: A4B4 (Rattus norvegicus, UniProt P09483+P12392); experiment: PDSP radioligand binding, A4B4; details: 10 μM
[8] = system: A7; experiment: PDSP radioligand binding, A7; details: 10 μM
[9] = target: Alpha1b (Homo sapiens, UniProt P35368); experiment: PDSP radioligand binding, Alpha1b; details: 10 μM
[10] = target: Alpha2b (Homo sapiens, UniProt P18089); experiment: PDSP radioligand binding, Alpha2b; details: 10 μM
[11] = system: BZP rat brain; experiment: PDSP radioligand binding, BZP rat brain; details: 10 μM
[12] = target: calcium channel; experiment: PDSP radioligand binding, calcium channel
[13] = target: D3 (Homo sapiens, UniProt P35462); experiment: PDSP radioligand binding, D3; details: 10 μM
[14] = target: H1 (Homo sapiens, UniProt P35367); experiment: PDSP radioligand binding, H1; details: 10 μM
[15] = target: M4 (Homo sapiens, UniProt P08173); experiment: PDSP radioligand binding, M4; details: 10 μM
[16] = target: MOR (Homo sapiens, UniProt P35372); experiment: PDSP radioligand binding, MOR; details: 10 μM
[17] = target: NMDA; experiment: PDSP radioligand binding, NMDA
[18] = target: V1A (Homo sapiens, UniProt P37288); experiment: PDSP radioligand binding, V1A
[19] = target: V2 (Homo sapiens, UniProt P30518); experiment: PDSP radioligand binding, V2

Sequence of 5HT1B (P28222 whole entry): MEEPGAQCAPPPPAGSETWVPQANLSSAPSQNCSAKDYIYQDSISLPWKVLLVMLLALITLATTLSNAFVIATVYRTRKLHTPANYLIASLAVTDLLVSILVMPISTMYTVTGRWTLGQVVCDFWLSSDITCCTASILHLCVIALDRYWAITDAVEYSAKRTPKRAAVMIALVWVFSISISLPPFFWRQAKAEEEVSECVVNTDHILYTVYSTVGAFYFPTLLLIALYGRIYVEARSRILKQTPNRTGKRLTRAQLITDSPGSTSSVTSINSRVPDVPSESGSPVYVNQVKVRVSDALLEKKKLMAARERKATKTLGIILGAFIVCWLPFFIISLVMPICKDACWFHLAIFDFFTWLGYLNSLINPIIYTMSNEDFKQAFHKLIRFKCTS
Sequence of V1A (P37288 whole entry): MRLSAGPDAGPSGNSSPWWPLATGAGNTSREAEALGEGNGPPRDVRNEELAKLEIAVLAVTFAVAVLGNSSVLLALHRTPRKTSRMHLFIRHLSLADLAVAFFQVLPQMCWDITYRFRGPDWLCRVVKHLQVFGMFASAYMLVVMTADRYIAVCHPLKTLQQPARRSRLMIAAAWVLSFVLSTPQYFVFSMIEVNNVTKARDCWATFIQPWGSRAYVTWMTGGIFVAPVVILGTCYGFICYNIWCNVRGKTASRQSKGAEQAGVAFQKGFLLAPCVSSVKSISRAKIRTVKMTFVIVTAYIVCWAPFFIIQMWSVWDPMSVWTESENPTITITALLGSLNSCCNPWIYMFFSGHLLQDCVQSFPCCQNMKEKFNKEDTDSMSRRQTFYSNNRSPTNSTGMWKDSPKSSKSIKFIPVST
Sequence of Alpha1b (P35368 whole entry): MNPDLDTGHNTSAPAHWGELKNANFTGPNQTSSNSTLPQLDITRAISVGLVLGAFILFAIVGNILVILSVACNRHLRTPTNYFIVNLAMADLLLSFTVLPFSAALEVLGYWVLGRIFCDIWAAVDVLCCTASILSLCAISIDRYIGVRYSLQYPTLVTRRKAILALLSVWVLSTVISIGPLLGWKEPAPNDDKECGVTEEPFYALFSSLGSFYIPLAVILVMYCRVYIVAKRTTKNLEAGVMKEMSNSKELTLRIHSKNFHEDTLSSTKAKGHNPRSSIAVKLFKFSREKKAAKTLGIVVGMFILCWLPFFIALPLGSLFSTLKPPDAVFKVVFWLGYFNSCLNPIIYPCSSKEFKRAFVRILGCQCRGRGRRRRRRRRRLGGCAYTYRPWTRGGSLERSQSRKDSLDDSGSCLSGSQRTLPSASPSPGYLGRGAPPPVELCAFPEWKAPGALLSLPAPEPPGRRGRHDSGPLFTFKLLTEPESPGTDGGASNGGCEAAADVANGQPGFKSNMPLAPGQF
Sequence of MOR (P35372 whole entry): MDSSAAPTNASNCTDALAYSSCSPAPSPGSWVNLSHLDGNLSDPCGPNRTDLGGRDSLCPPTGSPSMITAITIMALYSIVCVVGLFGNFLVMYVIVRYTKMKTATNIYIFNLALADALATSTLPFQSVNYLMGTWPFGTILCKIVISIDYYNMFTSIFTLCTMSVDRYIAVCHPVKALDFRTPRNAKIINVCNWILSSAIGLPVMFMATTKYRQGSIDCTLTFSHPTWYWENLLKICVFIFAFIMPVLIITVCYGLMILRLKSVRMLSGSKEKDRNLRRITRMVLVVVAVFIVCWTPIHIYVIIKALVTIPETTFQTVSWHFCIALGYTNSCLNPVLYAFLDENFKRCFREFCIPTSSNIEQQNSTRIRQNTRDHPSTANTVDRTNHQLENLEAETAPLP
Sequence of M4 (P08173 whole entry): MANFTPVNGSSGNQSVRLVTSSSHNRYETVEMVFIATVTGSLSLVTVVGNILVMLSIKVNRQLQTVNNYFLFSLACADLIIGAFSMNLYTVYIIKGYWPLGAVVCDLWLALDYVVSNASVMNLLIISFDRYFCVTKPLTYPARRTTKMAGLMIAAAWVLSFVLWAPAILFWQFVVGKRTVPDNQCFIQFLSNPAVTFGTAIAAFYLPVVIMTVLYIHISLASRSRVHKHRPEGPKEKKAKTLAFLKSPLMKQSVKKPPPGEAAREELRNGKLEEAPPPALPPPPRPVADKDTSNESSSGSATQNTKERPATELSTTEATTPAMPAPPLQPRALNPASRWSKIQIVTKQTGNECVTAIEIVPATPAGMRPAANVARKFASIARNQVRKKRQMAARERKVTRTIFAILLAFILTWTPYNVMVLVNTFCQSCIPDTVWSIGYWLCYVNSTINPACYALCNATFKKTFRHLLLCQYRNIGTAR
Sequence of A4B4 (P09483 31-630): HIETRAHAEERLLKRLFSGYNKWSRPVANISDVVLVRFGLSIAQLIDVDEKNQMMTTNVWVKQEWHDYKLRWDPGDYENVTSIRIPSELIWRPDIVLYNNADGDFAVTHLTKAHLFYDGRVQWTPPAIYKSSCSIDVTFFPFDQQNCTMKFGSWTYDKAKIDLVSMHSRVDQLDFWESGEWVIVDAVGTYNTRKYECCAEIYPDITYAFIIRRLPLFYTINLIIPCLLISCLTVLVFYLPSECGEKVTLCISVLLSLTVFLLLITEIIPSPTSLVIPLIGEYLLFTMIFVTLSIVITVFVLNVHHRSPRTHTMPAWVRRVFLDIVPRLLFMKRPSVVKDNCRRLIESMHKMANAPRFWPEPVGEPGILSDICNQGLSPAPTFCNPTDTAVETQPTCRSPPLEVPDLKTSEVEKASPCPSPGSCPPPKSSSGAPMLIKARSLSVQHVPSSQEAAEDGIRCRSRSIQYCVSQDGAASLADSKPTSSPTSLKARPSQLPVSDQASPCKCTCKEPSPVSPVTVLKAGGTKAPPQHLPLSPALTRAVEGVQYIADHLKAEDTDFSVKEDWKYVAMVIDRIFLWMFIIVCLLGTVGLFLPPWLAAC
Sequence of A4B4 (P12392 21-495): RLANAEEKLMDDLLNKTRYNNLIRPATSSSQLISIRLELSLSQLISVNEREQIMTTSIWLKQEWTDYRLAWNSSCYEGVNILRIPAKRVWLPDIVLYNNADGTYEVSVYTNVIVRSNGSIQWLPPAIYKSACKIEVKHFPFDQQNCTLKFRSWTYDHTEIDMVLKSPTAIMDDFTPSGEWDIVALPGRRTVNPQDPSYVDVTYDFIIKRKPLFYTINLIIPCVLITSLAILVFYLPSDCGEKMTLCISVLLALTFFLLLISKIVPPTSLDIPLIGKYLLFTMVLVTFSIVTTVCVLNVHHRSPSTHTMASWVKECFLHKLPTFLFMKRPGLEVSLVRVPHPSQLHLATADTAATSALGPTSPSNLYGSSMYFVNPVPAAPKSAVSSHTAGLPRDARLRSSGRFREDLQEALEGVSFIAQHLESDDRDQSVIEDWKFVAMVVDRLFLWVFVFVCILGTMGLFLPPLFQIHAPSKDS
Sequence of A2B4 (P12389 28-511): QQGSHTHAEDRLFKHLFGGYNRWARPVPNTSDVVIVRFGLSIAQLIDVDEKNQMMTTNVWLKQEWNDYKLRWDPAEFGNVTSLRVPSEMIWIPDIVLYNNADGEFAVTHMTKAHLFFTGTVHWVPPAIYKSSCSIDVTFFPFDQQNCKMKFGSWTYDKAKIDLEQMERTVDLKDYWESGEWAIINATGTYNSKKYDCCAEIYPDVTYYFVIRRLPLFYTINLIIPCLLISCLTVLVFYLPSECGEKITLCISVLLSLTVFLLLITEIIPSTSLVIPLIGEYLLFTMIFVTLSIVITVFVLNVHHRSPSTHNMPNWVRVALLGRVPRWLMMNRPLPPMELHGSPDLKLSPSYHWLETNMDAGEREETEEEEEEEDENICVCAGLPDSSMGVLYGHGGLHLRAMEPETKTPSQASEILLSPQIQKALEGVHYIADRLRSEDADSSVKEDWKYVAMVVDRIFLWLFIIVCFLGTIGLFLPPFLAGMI
Sequence of A2B4 (P12392 21-495): as the sequence (P12392 21-495) above
Sequence of H1 (P35367 whole entry): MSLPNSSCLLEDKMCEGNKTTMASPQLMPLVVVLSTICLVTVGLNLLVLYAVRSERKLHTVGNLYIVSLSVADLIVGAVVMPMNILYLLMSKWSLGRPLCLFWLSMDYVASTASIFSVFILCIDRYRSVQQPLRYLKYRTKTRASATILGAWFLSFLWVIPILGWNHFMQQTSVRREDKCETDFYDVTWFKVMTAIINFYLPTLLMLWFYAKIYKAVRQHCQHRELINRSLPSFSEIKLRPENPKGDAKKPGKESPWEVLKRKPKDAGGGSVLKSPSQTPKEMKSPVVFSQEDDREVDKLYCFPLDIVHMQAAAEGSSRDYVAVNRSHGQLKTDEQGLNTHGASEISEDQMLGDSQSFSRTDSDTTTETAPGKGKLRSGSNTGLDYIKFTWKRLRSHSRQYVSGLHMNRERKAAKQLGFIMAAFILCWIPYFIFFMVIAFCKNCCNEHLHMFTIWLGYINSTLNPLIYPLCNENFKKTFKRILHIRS
Sequence of 5HT3 (P46098 24-478): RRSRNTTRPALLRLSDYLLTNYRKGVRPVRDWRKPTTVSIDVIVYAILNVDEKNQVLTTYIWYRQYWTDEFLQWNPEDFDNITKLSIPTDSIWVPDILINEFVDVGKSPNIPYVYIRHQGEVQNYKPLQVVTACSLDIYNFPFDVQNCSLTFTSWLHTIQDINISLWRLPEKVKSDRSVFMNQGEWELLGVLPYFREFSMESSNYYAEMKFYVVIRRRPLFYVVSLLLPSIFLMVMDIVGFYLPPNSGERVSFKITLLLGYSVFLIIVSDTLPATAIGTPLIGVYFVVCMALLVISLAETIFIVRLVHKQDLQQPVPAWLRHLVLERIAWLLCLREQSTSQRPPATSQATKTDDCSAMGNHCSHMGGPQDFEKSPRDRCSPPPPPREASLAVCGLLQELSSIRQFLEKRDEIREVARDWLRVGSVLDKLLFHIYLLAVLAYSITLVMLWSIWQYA

## OCCCN1CCCC2CC1c1cc(-c3ccc(C(F)(F)F)cc3)ccc12 (racemic) [UKH-1114, (±)-9-(4-(Trifluoromethyl)phenyl)-3,4,5,6-tetrahydro-1,6-methanobenzo[c]azocin-2(1H)-yl)propan-1-ol]
[1]; IT
  time of peak relief of mechanical hypersensitivity after dosing: 48 h
[1]; single IT injection, 10 μg, vs vehicle
  effect on SNI-induced mechanical hypersensitivity: significant antimechanical hypersensitivity effects at either 24 or 48 h
[2]
  inhibition of radioligand binding (Ki column, footnote a): ^a (<50% inhibition of radioligand binding at 10 μM)
[3]
  inhibition of radioligand binding (Ki column, footnote a): ^a (<50% inhibition of radioligand binding at 10 μM)
[4]
  inhibition of radioligand binding (Ki column, footnote a): ^a (<50% inhibition of radioligand binding at 10 μM)
[5]
  inhibition of radioligand binding (Ki column, footnote a): ^a (<50% inhibition of radioligand binding at 10 μM)
[6]
  inhibition of radioligand binding (Ki column, footnote a): ^a (<50% inhibition of radioligand binding at 10 μM)
[7]
  inhibition of radioligand binding (Ki column, footnote a): ^a (<50% inhibition of radioligand binding at 10 μM)
[8]
  inhibition of radioligand binding (Ki column, footnote a): ^a (<50% inhibition of radioligand binding at 10 μM)
[9]
  inhibition of radioligand binding (Ki column, footnote a): ^a (<50% inhibition of radioligand binding at 10 μM)
[10]
  inhibition of radioligand binding (Ki column, footnote a): ^a (<50% inhibition of radioligand binding at 10 μM)
[11]
  inhibition of radioligand binding (Ki column, footnote a): ^a (<50% inhibition of radioligand binding at 10 μM)
[12]
  Ki: > 10 µM
[13]
  inhibition of radioligand binding (Ki column, footnote a): ^a (<50% inhibition of radioligand binding at 10 μM)
[14]
  inhibition of radioligand binding (Ki column, footnote a): ^a (<50% inhibition of radioligand binding at 10 μM)
[15]
  inhibition of radioligand binding (Ki column, footnote a): ^a (<50% inhibition of radioligand binding at 10 μM)
[16]
  inhibition of radioligand binding (Ki column, footnote a): ^a (<50% inhibition of radioligand binding at 10 μM)
[17]
  Ki: 6.72 µM
[18]
  Ki: > 10 µM
[19]
  Ki: > 10 µM
